The structures appear in SMILES notation.

The results in this text go back to ChEMBL document CHEMBL1132586, “New water-soluble duocarmycin derivatives: synthesis and antitumor activity of A-ring pyrrole compounds bearing beta-heteroarylacryloyl groups” (J Med Chem, 1999).

The species entered for series [1] is Mus musculus. The series can be described thus: Compound was tested for hematotoxicity and the number of peripheral platelets of normal mice on day 7 (percent of control) was determined, expressed as percent of control. Type of series: functional. In a few lines:
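Normal male ddY mice (mean weight 20 ± 1 g) given a single iv tail-vein injection of drug dissolved in saline; 7 days later orbital-vein blood drawn and platelets counted on a microcell counter; value is treated count as percent of control.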

Series [2] deals with CCRF S-180. The series can be described thus: Compound was tested in vivo for antitumor activity against murine sarcoma 180 in mice at 0.25 mg/kg dosage and efficacy is expressed as T/C (mice were implanted subcutaneously with tumor cells and the drug was dosed intravenously). It is filed as functional, Mus musculus. Conditions: route intravenous. In a few lines:
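Sarcoma 180 cells passaged in adult male ddY mice and inoculated sc at the axillary region, 5 mice/group; iv dosing began 1 day after inoculation. Tumour volume = length × width²/2. T/C is treated over control mean tumour volume; effective at ≤42%, Mann–Whitney U test (p < 0.05).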

Series [3] is filed under the species Mus musculus. As to the kind of experiment: Compound was tested for hematotoxicity and the number of white blood cells of tumor bearing mice on day 4(percent of control) was determined, expressed as percent of control. It is filed as functional. In a few lines: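 Sarcoma 180-bearing mice dosed iv starting 1 day after sc tumour inoculation; 4 days later orbital-vein blood drawn and white blood cells counted on a microcell counter; value is treated count as percent of control.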

Series [4] deals with CCRF S-180. As to the kind of experiment: Compound was tested in vivo for antitumor activity against murine sarcoma 180 in mice at 4 mg/kg dosage and efficacy is expressed as T/C (mice were implanted subcutaneously with tumor cells and the drug was dosed intravenously). The conditions noted are these: route intravenous.
Series [5] relates to HeLa. As to the kind of experiment: Compound was tested in vitro for anticellular activity against HeLa S3 cell growth at 72-hour exposure. Type of series: functional, cell-based. Conditions: Homo sapiens.
Series [6] deals with HeLa. As to the kind of experiment: Compound was tested in vitro for anticellular activity against HeLa S3 cell growth at 1-hour exposure. Type of series: functional, cell-based. Conditions: Homo sapiens.
The nature of series [7]: Aqueous solubility of the compound. It is filed as physicochemical. Conditions: water; read-out: S.

With `COC(=O)c1c(C)[nH]c2c1[C@@]13C[C@@H]1CN(C(=O)/C=C/c1ccc(OC)cc1)C3=CC2=O`, the values for the Hematotoxicity in series [1] and in series [3] were 50% and 63%, respectively. In series [2], this compound showed a T/C of 0.34.
On to `COC(=O)c1c(C)[nH]c2c1[C@@]13C[C@@H]1CN(C(=O)/C=C/c1ccc(OC)nc1)C3=CC2=O`, for which the Hematotoxicity in series [1] worked out at 50%; in series [3] it was 84%. The compound also returned a T/C in series [4] of 0.6. Moreover, the IC50 (usually the concentration that gives 50% inhibition) was found to be 0.42 nM in series [5] and 3.3 nM in series [6].
Regarding `COC(=O)c1c(C)[nH]c2c1[C@@]13C[C@@H]1CN(C(=O)/C=C/c1cnc(OC)nc1)C3=CC2=O`, the Hematotoxicity in series [1] was 28%; in series [3] it was 86%. The compound further displayed a T/C in series [2] of 0.45. For the same compound, the IC50 was found to be 0.9 nM in series [5] and 2.5 nM in series [6].
As for `COC(=O)c1c(C)[nH]c2c1[C@@]13C[C@@H]1CN(C(=O)/C=C/c1ccc(OC)cn1)C3=CC2=O`, the IC50 in series [5] is 2.9 nM; in series [6], 9.7 nM.
For `COC(=O)c1c(C)[nH]c2c1[C@@]13C[C@@H]1CN(C(=O)/C=C/c1ccc(OC)nn1)C3=CC2=O` the same measures were 0.28 nM and 0.5 nM.
In the case of `COC(=O)c1c(C)[nH]c2c(OC(=O)N3CCN(C)CC3)cc3c(c12)[C@H](CBr)CN3C(=O)/C=C/c1ccc(OC)cn1.Cl`, the Hematotoxicity in series [1] came out at 38%; in series [3] it was 105%. In series [2], the T/C amounted to 0.5. For the same compound, the 50% inhibitory concentration (IC50) in series [5] came to 150 nM; in series [6], 1300 nM. Besides, the solubility in series [7] is greater than 20 mg/mL.
As for `COC(=O)c1c(C)[nH]c2c(OC(=O)N3CCN(C)CC3)cc3c(c12)[C@H](CBr)CN3C(=O)/C=C/c1cnc(OC)nc1.Cl`, the Hematotoxicity in series [1] is listed as 26%; in series [3] it was 69%. The T/C in series [2] is 0.26. For the same compound, the IC50 in series [5] was 170 nM; in series [6], 1300 nM. In addition, in series [7], the solubility was greater than 20 mg/mL.
Turning to `COC(=O)c1c(C)[nH]c2c(OC(=O)N3CCN(C)CC3)cc3c(c12)[C@H](CBr)CN3C(=O)/C=C/c1ccc(OC)nn1.Cl`, the values for the Hematotoxicity in series [1] and in series [3] were 51% and 115%, respectively. In series [2], this compound came in with a T/C of 0.31. Further, the IC50 in series [5] was found to be 90 nM; in series [6] it was 1100 nM. Further, the solubility in series [7] is greater than 20 mg/mL.
For `COC(=O)c1c(C)[nH]c2c(OC(=O)N3CCN(C)CC3)cc3c(c12)[C@H](CBr)CN3C(=O)/C=C/c1ccc(OC)nc1.Cl`, the Hematotoxicity in series [1] is reported as 38%; in series [3], 92%. In series [2], this compound gave a T/C of 0.36. Besides, the IC50 worked out at 110 nM in series [5] and 900 nM in series [6]. In addition, in series [7], the solubility was greater than 20 mg/mL.
